Screening results from PubChem BioAssay.
The list is not random: actives were taken first. Their share in the collection is about 1.6%.
VIM-2 inhibitor: inhibitors of Pseudomonas aeruginosa VIM-2 metallo-beta-lactamase; purified VIM-2, nitrocefin hydrolysis, epi-absorbance fluorescence; inhibition, % at 5.6 µM; 290,000 tested, 0.89% active; AID 1527;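 active means inhibition above the mean of all tested compounds plus 3 SD, cutoff set per screening run, cut at about 7.5% in these data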;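 further: red hydrolysis product quenches plate fluorescence so inhibitors raise well fluorescence; 0% = enzyme with DMSO and 100% = DMSO without enzyme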
IMP-1 inh: inhibitors of Pseudomonas aeruginosa IMP-1 metallo-beta-lactamase; 290,000 tested, 0.45% active; inhibition, % at 5.6 µM; AID 1556; purified IMP-1, nitrocefin hydrolysis, epi-absorbance fluorescence;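 active means inhibition above the mean plus 3 SD of all compounds in the same screening run, cut at about 4.5% in these data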;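 further: 0% = IMP-1 with DMSO and 100% = DMSO wells lacking enzyme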
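System: Purified IMP-1 | Read-out basis: Percent enzyme inhibition | Controls: IMP-1 with DMSO as 0%, enzyme-free DMSO as 100% | Replicates: One well per compound | Doses: 5.6 µM nominal single concentration | Detection: Epi-absorbance fluorescence, 480 nm excitation, 530 nm emission | Incubation: 25 °C, 15 min preincubation, 25 min reaction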
HCV core dimer: blocks dimerization of HCV core protein | inhibition, % at 5 µM | 300,000 tested, 0.33% active | TR-FRET GST/Flag-core106 dimerization, 1536-well | AID 1899;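 active means inhibition above the mean of all tested compounds plus 3 SD, set per screening campaign, cut at about 45% in these data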
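Assay system: GST-tagged and Flag-tagged HCV core protein residues 1-106 / Times: compound-protein-antibody incubation 4 h at 22.5 °C / Signal: time-resolved FRET, ex 340 nm, em 617 and 671 nm / Evaluation: % inhibition based on acceptor/donor emission ratio / Benchmarks: wells lacking GST-core106 and wells with excess unlabelled core106 / Repeats: singlicate, one well per compound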
DNA FID counter: fluorescent intercalator displacement, NS3 helicase counter-screen; inhibition, % at 7.9 µM; DNA fluorescent intercalator displacement, fluorescence; AID 1845; 290,000 tested, 0.17% active; in the data active means inhibition above about 37%;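 further: 0% = vehicle and 100% = reference compound; higher means more ethidium bromide displaced from hairpin DNA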
* hit, by the source's call; nt = not tested or not shown.

SMILES	VIM-2 inhibitor	IMP-1 inh	HCV core dimer	DNA FID counter
O=C1N=C(N2CCN(c3cccc4ccccc34)CC2)S/C1=C/c1cccs1	-2	0	67*	-1
O=C(NNc1ncnc2c1cnn2-c1cccc(Cl)c1)c1ccco1	-4	0	-4	-6
COC(=O)c1sccc1NC(=O)C1CC2CCC1C2 (configuration not stated)	-4	48*	2	4
COc1ccc(CC(=O)Nc2ccc(C(C)=O)cc2)cc1	2	8.0*	18	-10
Cc1ccc(/C=C2\CCC3=C2OC(N)=C(C#N)C3c2ccc(C)cc2)cc1 (configuration not stated)	1	4	76*	-15
Cc1c(Cl)cccc1NS(=O)(=O)c1ccc2c(c1)C1C=CCC1C(c1ccc(C(=O)O)cc1)N2 (configuration not stated)	-1	30*	18	11
Cc1ccc(NC(=O)CN(C)C(=O)c2cc(-c3ccco3)nc3ccccc23)cc1	nt	nt	65*	nt
Cn1c(=O)c2c(ncn2CC(=O)N2CCN(c3cccc(Cl)c3)CC2)n(C)c1=O	-4	-3	0	-15
Cc1ccc(Nc2nnc(SCc3cc(=O)n4ccsc4n3)s2)c(C)c1	-1	3	10	-15
CCN(CC)CCSc1nc(O)c(-c2ccccc2)c(=O)n1-c1ccccc1	-2	-3	-2	-6
CCCn1c(=N)n(CC(O)c2ccc(C)cc2)c2ccccc21 (configuration not stated)	-2	-2	-1	7
CSc1ccc(S(=O)(=O)Nc2ccc(NC(C)=O)cc2)cc1	-1	-2	-5	2
O=C(Cc1ccccc1Cl)NCc1cccnc1	0	-1	-3	-3
COCCn1c(C)cc(C(=O)COC(=O)c2ccc(NC(=O)CC#N)cc2)c1C	-3	-3	68*	-41
CN(C)[C@@H]1C(=O)C(C(=O)NCN2CCCC2)=C(O)[C@@]2(O)C(=O)C3=C(O)c4c(O)cccc4[C@@](C)(O)C3CC12 (some centres not stated)	4	5.7*	nt	-15
CC(=O)N(C)c1ccc(NC(=O)C(Sc2ccccc2)c2ccccc2)cc1 (configuration not stated)	1	1	6	-30
COc1ccc(OCC(O)CNC(=O)c2sccc2Cl)cc1 (configuration not stated)	-3	38*	-3	-3
COc1ccc(O)c(C(=O)c2cnn(C(=O)c3cccc(S(=O)(=O)N4CCOCC4)c3)c2)c1	-5	-3	3	1
O=C1OCC(c2ccccc2)=C1c1ccc(S(=O)(=O)N2CCOCC2)s1	0	44*	9	-6
Clc1ncnc2c1oc1ccccc12	1	-1	3	-8
O=C(Nc1ccc(Br)cc1Cl)c1cnccn1	0	-1	68*	-6
CCn1c(=O)c2cc(C(=O)N3CCCC3)sc2c2ccccc21	-1	-4	nt	-14
O=C(C[n+]1ccc(Cc2ccccc2)cc1)Nc1ccc([N+](=O)[O-])cc1Cl	0	-3	-1	17
COc1ccc(Cl)cc1Nc1nc(-c2sc(NC(=O)C(C)(C)C)nc2C)cs1	-1	18*	-11	-3
CCOc1cc2c(C#N)c(N3CCNCC3)nc(N)c2c(N)n1	8.7*	-2	-11	2
SMILES	VIM-2 inhibitor	IMP-1 inh	HCV core dimer	DNA FID counter
CC(CCc1ccccc1)NC(=O)COC(=O)c1cccc(N(C)C)c1 (configuration not stated)	0	-1	0	-30
O=C(Nc1ccc(Cc2ccncc2)cc1)c1cccc([N+](=O)[O-])c1	-2	-3	-3	5
O=C(Nc1ccc(Cl)c([N+](=O)[O-])c1)c1cnccn1	2	-1	55*	-5
CCN1CCN(C(=S)NC(CC(=O)c2ccccc2)c2ccccc2)CC1 (configuration not stated)	-3	-2	0	12
CCOC(=O)c1nnn(CC(=O)Nc2cc(Cl)ccc2C)c1C(=O)OCC	-3	-3	6	-12
CCc1nnc2sc(-c3cc(-c4ccccc4)nc4ccccc34)nn12	0	-5	9	-3
CC(OC(=O)c1ccc(NC(=O)CC#N)cc1)C(=O)Nc1ccc(Oc2ccccc2)cc1 (configuration not stated)	-1	-2	47*	-17
